# Test results taken from ChEMBL document CHEMBL1157475, “Selective influence on contextual memory: physiochemical properties associated with selectivity of benzodiazepine ligands at GABAA receptors containing the alpha5 subunit” (J Med Chem, 2008).
# Calls of active or inactive are those of the source. The calls are words filed in the database; no cut-off is given here.
# How the values were obtained:
# [1] = molecular target: T1, GABA-A receptor; alpha-1/beta-3/gamma-2 (Homo sapiens, UniProt P14867+P18507+P28472); assay: Binding affinity to GABAA alpha-1-beta-3-gamma-2 receptor; format: protein-complex assay
# T1 sequence (P14867 whole entry): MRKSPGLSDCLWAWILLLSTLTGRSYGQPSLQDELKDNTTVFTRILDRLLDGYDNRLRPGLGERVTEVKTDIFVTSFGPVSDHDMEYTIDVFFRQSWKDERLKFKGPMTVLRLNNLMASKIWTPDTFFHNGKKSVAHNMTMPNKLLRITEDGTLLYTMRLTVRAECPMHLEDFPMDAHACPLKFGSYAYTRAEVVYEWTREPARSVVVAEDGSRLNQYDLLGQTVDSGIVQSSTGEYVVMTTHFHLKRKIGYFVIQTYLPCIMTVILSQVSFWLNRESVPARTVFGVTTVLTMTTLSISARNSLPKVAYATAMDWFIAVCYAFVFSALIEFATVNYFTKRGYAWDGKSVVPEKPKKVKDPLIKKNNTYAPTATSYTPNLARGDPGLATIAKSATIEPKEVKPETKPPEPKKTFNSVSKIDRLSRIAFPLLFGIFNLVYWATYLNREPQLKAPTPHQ
# T1 sequence (P18507 whole entry): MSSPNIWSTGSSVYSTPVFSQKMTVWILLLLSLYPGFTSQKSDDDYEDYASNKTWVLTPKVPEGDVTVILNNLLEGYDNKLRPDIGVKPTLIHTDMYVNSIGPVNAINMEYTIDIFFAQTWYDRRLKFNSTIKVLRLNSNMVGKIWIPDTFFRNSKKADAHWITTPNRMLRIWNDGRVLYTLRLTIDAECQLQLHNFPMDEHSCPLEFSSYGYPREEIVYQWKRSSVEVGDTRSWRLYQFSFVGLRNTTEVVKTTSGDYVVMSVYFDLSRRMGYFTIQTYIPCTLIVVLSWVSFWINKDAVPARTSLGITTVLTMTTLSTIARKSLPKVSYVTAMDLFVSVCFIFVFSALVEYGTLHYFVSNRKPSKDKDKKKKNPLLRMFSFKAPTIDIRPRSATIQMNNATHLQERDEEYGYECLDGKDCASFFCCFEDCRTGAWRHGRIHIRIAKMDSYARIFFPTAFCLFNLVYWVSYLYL
# T1 sequence (P28472 whole entry): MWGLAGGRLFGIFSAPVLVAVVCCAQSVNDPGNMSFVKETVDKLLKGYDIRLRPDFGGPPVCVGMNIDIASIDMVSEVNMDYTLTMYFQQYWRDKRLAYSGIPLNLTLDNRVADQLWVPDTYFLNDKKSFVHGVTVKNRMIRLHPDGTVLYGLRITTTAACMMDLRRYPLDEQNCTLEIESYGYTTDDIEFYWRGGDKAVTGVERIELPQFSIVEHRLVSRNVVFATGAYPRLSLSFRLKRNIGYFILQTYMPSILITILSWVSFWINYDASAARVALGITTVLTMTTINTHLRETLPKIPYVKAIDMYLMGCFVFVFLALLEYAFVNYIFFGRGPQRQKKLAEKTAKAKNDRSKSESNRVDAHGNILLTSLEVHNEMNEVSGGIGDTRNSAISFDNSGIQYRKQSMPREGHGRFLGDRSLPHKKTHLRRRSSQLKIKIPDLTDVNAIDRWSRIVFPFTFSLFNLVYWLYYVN
# [2] = molecular target: T2, Gamma-aminobutyric acid receptor subunit alpha-5 (Homo sapiens, UniProt P18507+P31644+P47870); assay: Binding affinity to GABAA alpha-5-beta-2-gamma-2 receptor
# T2 sequence (P31644 whole entry): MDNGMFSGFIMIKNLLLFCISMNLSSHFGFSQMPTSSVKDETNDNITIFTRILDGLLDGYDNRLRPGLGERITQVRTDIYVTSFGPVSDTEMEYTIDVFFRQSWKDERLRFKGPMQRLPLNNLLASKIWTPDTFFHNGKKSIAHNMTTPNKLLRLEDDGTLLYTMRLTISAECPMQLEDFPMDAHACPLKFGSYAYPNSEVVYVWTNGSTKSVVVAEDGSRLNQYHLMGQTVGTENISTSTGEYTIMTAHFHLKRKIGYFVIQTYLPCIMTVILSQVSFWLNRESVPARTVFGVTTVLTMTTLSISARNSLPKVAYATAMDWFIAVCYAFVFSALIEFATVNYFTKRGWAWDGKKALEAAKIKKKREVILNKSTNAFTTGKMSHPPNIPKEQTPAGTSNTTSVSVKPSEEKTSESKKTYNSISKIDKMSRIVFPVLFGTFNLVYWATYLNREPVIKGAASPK
# Procedure, shortened: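 Sf-9 insect cells infected with baculovirus carrying α5, β2 and γ2 subunits in equimolar ratio (2 MOI), harvested 60 h post-infection, then homogenized in 50 mM Tris-HCl pH 7.7. Incubated 90 min at 0 °C in triplicate; filtration and scintillation counting.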
# [3] = molecular target: T3, Gamma-aminobutyric acid receptor subunit alpha-1 (Homo sapiens, UniProt P14867+P18507+P47870); assay: Binding affinity to GABAA alpha-1-beta-2-gamma-2 receptor
# T3 sequence (P14867 whole entry): T1 sequence (P14867 whole entry)
# [4] = molecular target: T3, Gamma-aminobutyric acid receptor subunit alpha-1; assay: Displacement of [3H]Ro15-4513 from GABAA alpha-1-beta-2-gamma-2 receptor expressed in Sf9 baculovirus system
# Procedure, shortened: (§1)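 Homogenates of Sf-9 cells infected 60 h earlier with baculoviruses for each of the three subunits (2 MOI, equimolar), in 50 mM Tris-HCl pH 7.7. Competition against 0.5–1.0 nM [3H]-Ro15-4513, with unlabeled ligand from 40 pM to 10 µM (ethanol below 0.1%). Incubated 90 min at 0 °C, in triplicate. Separated by rapid filtration and read by scintillation counting.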
# [5] = molecular target: T2, Gamma-aminobutyric acid receptor subunit alpha-5; assay: Displacement of [3H]Ro15-4513 from GABAA alpha-5-beta-2-gamma-2 receptor expressed in Sf9 baculovirus system; procedure, shortened: as §1
# Mus musculus [6] = assay: Anticonvulsant activity in C57BL/6J mouse assessed as inhibition of increase in excitatory tone in brain at 30 mg/kg, ip; format: functional, organism-based; set-up: dose 30 mg/kg
# [7] = molecular target: T4, GABA A receptor alpha-4/beta-3/gamma-2 (Homo sapiens, UniProt P18507+P28472+P48169); assay: Binding affinity to GABAA alpha-4-beta-3-gamma-2 receptor; format: protein-complex assay
# [8] = molecular target: T5, GABA-A receptor; alpha-6/beta-3/gamma-2 (Homo sapiens, UniProt P18507+P28472+Q16445); assay: Binding affinity to GABAA alpha-6-beta-3-gamma-2 receptor; format: protein-complex assay
# [9] = Selectivity for GABAA alpha-5-beta-3-gamma-2 receptor over GABAA alpha-1-beta-3-gamma-2 receptor
# [10] = Selectivity for GABAA alpha-5-beta-3-gamma-2 receptor over GABAA alpha-2-beta-3-gamma-2 receptor
# [11] = Selectivity for GABAA alpha-5-beta-3-gamma-2 receptor over GABAA alpha-3-beta-3-gamma-2 receptor
# [12] = Selectivity for GABAA alpha-5-beta-3-gamma-2 receptor over GABAA alpha-4-beta-3-gamma-2 receptor
# [13] = Selectivity for GABAA alpha-5-beta-3-gamma-2 receptor over GABAA alpha-6-beta-3-gamma-2 receptor
# [14] = molecular target: GABA-A receptor; alpha-2/beta-3/gamma-2 (Homo sapiens) (UniProt P18507+P28472+P47869); assay: Activity at GABAA alpha-2-beta-3-gamma-2 receptor expressed in Xenopus oocytes assessed as potentiation of GABA-induced chloride current at 1 uM; format: cell-based; settings: Oocyte
# [15] = molecular target: T4, GABA A receptor alpha-4/beta-3/gamma-2; assay: Activity at GABAA alpha-4-beta-3-gamma-2 receptor expressed in Xenopus oocytes assessed as potentiation of GABA-induced chloride current at 1 uM; format: cell-based; settings: Oocyte
# [16] = molecular target: T5, GABA-A receptor; alpha-6/beta-3/gamma-2; assay: Activity at GABAA alpha-6-beta-3-gamma-2 receptor expressed in Xenopus oocytes assessed as potentiation of GABA-induced chloride current at 1 uM; format: cell-based; settings: Oocyte
# Mus musculus [17] = assay: Inhibition of scopolamine-induced impairment of contextual memory in C57BL/6J mouse at 10 mg/kg, ip after 24 hrs; format: functional, organism-based; set-up: dose 10 mg/kg
# Procedure, shortened: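 Male C57Bl/6 mice, 7–12 weeks old, given ip vehicle (0.9% saline with 2.5% encapsin), scopolamine 1.5 mg/kg, or scopolamine plus ligand. After 20 min: context exposure, then three 33 s tones (85 dB, 2.9 kHz), each ending with a 0.75 mA footshock. Freezing scored over 4 min in the same context 24 h later.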
# T4 sequence (P48169 whole entry, one chain of several): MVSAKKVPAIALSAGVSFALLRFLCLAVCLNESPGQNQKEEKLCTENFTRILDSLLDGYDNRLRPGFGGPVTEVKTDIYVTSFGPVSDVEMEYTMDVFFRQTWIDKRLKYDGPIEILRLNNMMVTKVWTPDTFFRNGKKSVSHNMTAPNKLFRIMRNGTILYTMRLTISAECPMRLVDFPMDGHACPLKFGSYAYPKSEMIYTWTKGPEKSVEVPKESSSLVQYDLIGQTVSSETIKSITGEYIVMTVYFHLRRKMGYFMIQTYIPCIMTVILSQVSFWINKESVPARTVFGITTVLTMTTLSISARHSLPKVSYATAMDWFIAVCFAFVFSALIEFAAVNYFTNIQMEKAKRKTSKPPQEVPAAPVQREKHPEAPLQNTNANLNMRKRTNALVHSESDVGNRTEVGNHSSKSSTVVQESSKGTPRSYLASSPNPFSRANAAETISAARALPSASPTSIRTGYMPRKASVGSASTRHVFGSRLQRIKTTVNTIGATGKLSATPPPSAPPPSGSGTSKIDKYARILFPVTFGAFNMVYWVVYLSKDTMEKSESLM
# T5 sequence (Q16445 whole entry, one chain of several): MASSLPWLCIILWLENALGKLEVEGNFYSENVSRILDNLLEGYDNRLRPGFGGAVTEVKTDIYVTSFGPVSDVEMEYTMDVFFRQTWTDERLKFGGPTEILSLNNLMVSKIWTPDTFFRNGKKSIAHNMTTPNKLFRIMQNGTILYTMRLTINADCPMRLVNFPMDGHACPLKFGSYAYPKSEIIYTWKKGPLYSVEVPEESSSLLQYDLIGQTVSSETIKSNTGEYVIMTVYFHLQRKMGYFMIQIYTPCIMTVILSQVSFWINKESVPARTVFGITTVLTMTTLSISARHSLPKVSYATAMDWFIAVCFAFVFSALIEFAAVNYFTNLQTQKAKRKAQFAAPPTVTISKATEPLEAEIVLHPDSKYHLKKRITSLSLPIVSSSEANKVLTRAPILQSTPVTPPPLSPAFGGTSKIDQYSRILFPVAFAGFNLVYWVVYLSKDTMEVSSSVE
SMILES,Ki [1] [nM],Kd [3] [nM],Kd [2] [nM],other results
CCc1ncn2c3ccc(Cl)cc3c(=O)n(C)c12,408,–,–,Ki [2]: 182 nM
COCc1c(C(=O)OC(C)C)ncc2[nH]c3ccc(OCc4ccccc4)cc3c12 [ABECARNIL],–,1,8.4,–
CN1C(=O)CN=C(c2ccccc2)c2ccccc21,–,–,–,IC50 [4]: > 10000 nM; IC50 [5]: > 10000 nM
CSc1nccc(-c2ccc(S(=O)(=O)Nc3ccc(Cl)cc3)s2)n1,–,–,–,IC50 [4]: 470 nM; IC50 [5]: > 10000 nM
CCOC(=O)c1[nH]cc2nc3cc(OC)c(OC)cc3c-2c1CC,–,8,1,–
C#Cc1ccc2c(c1)C(c1ccccc1)=NCC(=O)N2C,–,76,7,–
CCOC(=O)c1ncn2c1C1CCCN1C(=O)c1cc(C#C[Si](C)(C)C)ccc1-2 (stereo unspecified),–,200,4,–
CSC1SC(C(=O)c2cccc([N+](=O)[O-])c2)C2CC(C)(C)CC(=O)C12 (stereo unspecified),–,–,–,IC50 [4]: > 10000 nM; IC50 [5]: > 10000 nM
O=C1C2C=Nc3ccccc3C2=NN1c1ccc(Cl)cc1 (stereo unspecified) [CGS-9896],–,0.3,40,–
Cn1c(=O)c2cc(Cl)ccc2n2cnc(CO)c12,> 300,–,–,Ki [2]: > 300 nM
O=C1C2C=Nc3ccccc3C2=NN1c1ccccc1 (stereo unspecified) [CGS-8216],–,8.3,200,–
COC(=O)c1cc2c(cn1)[nH]c1ccccc12 [BETA-CCM],–,1,58,–
CCCCC(=O)c1ncn2c3ccc(Cl)cc3c(=O)n(C)c12,1580,–,–,Ki [2]: 166 nM
Nc1c(C(=O)c2ccc(Cl)cc2)sc2ccccc12,–,–,–,IC50 [4]: 1000 nM; IC50 [5]: 1000 nM
CSC1SC(C(=O)c2ccc(Cl)cc2)C2CCCC(=O)C12 (stereo unspecified),–,–,–,IC50 [4]: 580 nM; IC50 [5]: 550 nM
CCCCCc1ncn2c3ccc(Cl)cc3c(=O)n(C)c12,2050,–,–,Ki [2]: 369 nM
CCOCc1ncn2c3ccc(Cl)cc3c(=O)n(C)c12,500,–,–,Ki [2]: 83 nM

SMILES,Ki [1] [nM],Kd [3] [nM],Kd [2] [nM],other results
CCOC(=O)c1cc2c(cn1)[nH]c1ccccc12,–,1,–,–
COc1ccc(-n2nc3c4ccccc4[nH]cc-3c2=O)cc1,–,0.1,5,–
COCc1ncn2c1CN(C)C(=O)c1cc(Cl)ccc1-2,920,–,–,Activity (Mus musculus [6]): Active; Ki [7]: > 300 nM; Ki [8]: 9 µM; Selectivity ratio [9]: 20; Selectivity ratio [10]: 20; Selectivity Index [11]: 20; Activity [12]: 20; Activity [13]: 20; Activity [14]: 4%; Activity [15]: 4%; Activity [16]: 4%; Activity (Mus musculus [17]): Active
CCOC(=O)c1ncn2c3ccc(C#C[Si](C)(C)C)cc3c(=O)n(C)c12,–,121,5,–
Cn1c(=O)c2cc(Cl)ccc2n2cnc(C(=O)OCC3CC3)c12,16.4,–,–,Ki [2]: 9.8 nM
Cn1c(=O)c2cc(Cl)ccc2n2cnc(C(=O)OC(C)(C)C)c12,17.3,–,–,Ki [2]: 0.65 nM
CCCOc1cc2c(cn1)[nH]c1ccccc12,–,5,591,–
CC(=O)c1ncn2c3ccc(Cl)cc3c(=O)n(C)c12,17500,–,–,Ki [2]: 2610 nM
CCOc1cc2c(cn1)[nH]c1ccccc12,–,1.2,826,–
CCOC(=O)c1ncn2c1[C@@H]1CCN1C(=O)c1cc(C#C[Si](C)(C)C)ccc1-2,–,83,2.6,–
Cn1c(=O)c2cc(C#C[Si](C)(C)C)ccc2n2cnc(C(=O)OC(C)(C)C)c12,–,197,58,–
CC(=O)NC1N=C(c2ccccc2)c2ccccc2NC1=O (stereo unspecified),–,–,–,IC50 [4]: > 10000 nM; IC50 [5]: > 10000 nM
CC(C)(C)OC(=O)c1cc2c3ccccc3nc-2c[nH]1,–,1,111,–
Cn1c(=O)c2cc(Cl)ccc2n2cnc(CCl)c12,500,–,–,Ki [2]: 500 nM
Cc1nn(Cc2nc(-c3cccc([N+](=O)[O-])c3)cs2)c(C)c1Br,–,–,–,IC50 [4]: > 10000 nM; IC50 [5]: > 10000 nM
CSC1SC(C(=O)c2ccc(Cl)cc2)C2CC(C)(C)CC(=O)C12 (stereo unspecified),–,–,–,IC50 [4]: 580 nM; IC50 [5]: 210 nM
